Test results from ChEMBL document CHEMBL1135970, “Identification of a pharmacophore for thrombopoietic activity of small, non-peptidyl molecules. 1. Discovery and optimization of salicylaldehyde thiosemicarbazone thrombopoietin mimics” (J Med Chem, 2002).

How the values were obtained:
Homo sapiens = species: Homo sapiens; experiment: Thrombopoietin efficacy in human bone marrow cultures was reported; assay type: functional
[1] = Compound was evaluated for the expression of luciferase activity in BAF3/TPO-Rluc cell line; assay type: functional, cell-based; details: Homo sapiens, BAF-3/TPO-Rluc
In short: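 BAF3/TPO-Rluc cells at (1 × 10⁵)/mL, starved of IL-3 overnight, in growth medium with 0.5% v/v FBS and 30 µM ZnCl₂. Incubated with compound (0.32% DMSO final) or rhuTPO for 3 h at 37 °C, 5% CO₂. Luciferase activity read on a luminometer; each point is the mean of triplicate assays.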

SMILES | EC50 [1] | TPO(max) (Homo sapiens)
Cc1ccc(-n2[nH]c(C)c(/N=N/c3c(O)cc(S(=O)(=O)O)c4ccccc34)c2=O)cc1C | 40 nM | 100%
Cc1ccc(-c2cccc(/C=N/N=C(\S)Nc3cccc(C(=O)O)c3)c2O)cc1C |  | 90%
O=C(O)c1ccc(N/C(S)=N/N=C/c2cccc(-c3cccc(C(F)(F)F)c3)c2O)cc1 |  | 100%

Further lines, with some results ahead:

EC50 [1] | SMILES | TPO(max) (Homo sapiens)
5600 nM | Cc1cc(Cl)ccc1/N=C(\S)N/N=C/c1cc(Cl)cc(Cl)c1O | 30%
260 nM | O=S(=O)(O)c1ccc(N/C(S)=N/N=C/c2cc(Cl)cc(Cl)c2O)cc1 | 29%
350 nM | O=C(O)c1ccc(N/C(S)=N/N=C/c2cc(Cl)cc(Cl)c2O)cc1 | 30%
